Test results as given in ChEMBL document CHEMBL1142651, “Design and synthesis of conformationally constrained Grb2 SH2 domain binding peptides employing alpha-methylphenylalanyl based phosphotyrosyl mimetics” (J Med Chem, 2005).
pKd: −log10 of the molar value. Several values for one entry are separate records, joined by “and”; a condition that tells them apart may be missing. Equal entries are not always repeated.

What was measured:
[1] = target: T1, Growth factor receptor-bound protein 2 (Homo sapiens, UniProt P62993); assay: In vitro relative association value for growth factor receptor bound protein 2 SH2 domain from human breast cancer cells; assay type: cell-based; details: Cancer cell lines
Target sequence in this assay (P62993 whole entry, looked up, the tested form may be a part): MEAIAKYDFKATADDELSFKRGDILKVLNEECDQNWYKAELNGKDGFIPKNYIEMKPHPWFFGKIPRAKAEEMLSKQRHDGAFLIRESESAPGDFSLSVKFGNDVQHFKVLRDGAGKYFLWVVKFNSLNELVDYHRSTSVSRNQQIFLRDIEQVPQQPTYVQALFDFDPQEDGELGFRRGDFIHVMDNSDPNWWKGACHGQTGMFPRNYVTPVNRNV

[2] = target: T1, Growth factor receptor-bound protein 2; assay: In vitro dissociation rate constant for growth factor receptor bound protein 2 SH2 domain from human breast cancer cells; details: cancer cell lines
Target sequence in this assay (P62993 whole entry, the tested form may be a part): as the sequence (P62993 whole entry, looked up, the tested form may be a part) above

[3] = target: T1, Growth factor receptor-bound protein 2; assay: In vitro binding affinity for growth factor receptor bound protein 2 SH2 domain from human breast cancer cells; assay type: cell-based, Cancer cell lines
Summary of the method: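 SPR: Grb2 SH2 protein (b-Grb2) amine-coupled to CM5 dextran chip at 2500-5000 RU. Ligands 1.25-1500 nM in PBS pH 7.4 running buffer, injected at 25 °C in increasing order, in duplicate, 1 min association, 3 min dissociation, no regeneration. Double-referenced against a blank surface and buffer injections. KD from global fit (1:1 or heterogeneity model) of at least four independent data sets.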
Target sequence in this assay (P62993 whole entry, the tested form may be a part): as the sequence (P62993 whole entry, looked up, the tested form may be a part) above

In the case of C[C@@]1(Cc2ccc(P(=O)(O)O)cc2)NC(=O)CC(c2ccc(CP(=O)(O)O)cc2)/C=C/C[C@@H](Cc2cccc3ccccc23)CNC(=O)[C@H](CC(N)=O)NC1=O (stereo in doubt; 10B) [listing 1 of 2 here], the Ka [1] was 230000 1/M·1/S.
In the case of C[C@@]1(Cc2ccc(P(=O)(O)O)cc2)NC(=O)CC(c2ccc(CP(=O)(O)O)cc2)/C=C/C[C@@H](Cc2cccc3ccccc23)CNC(=O)[C@H](CC(N)=O)NC1=O (stereo in doubt; 10A) [listing 1 of 2 here], the Ka [1] was 6.5e+06 1/M·1/S.
Work on C[C@@]1(Cc2ccc(P(=O)(O)O)cc2)NC(=O)CC(c2ccc(CP(=O)(O)O)cc2)/C=C/C[C@@H](Cc2cccc3ccccc23)CNC(=O)[C@H](CC(N)=O)NC1=O (stereo in doubt; 10A) [listing 2 of 2 here] yielded a koff [2] of 0.00063 s⁻¹ and a pKd [3] of 10.01.
In the case of C[C@@]1(Cc2ccc(P(=O)(O)O)cc2)NC(=O)CC(c2ccc(CP(=O)(O)O)cc2)/C=C/C[C@@H](Cc2cccc3ccccc23)CNC(=O)[C@H](CC(N)=O)NC1=O (stereo in doubt; 10), the pKd [3] was 8.64 and 8.37.
Work on C[C@@]1(Cc2ccc(P(=O)(O)O)cc2)NC(=O)CC(c2ccc(CP(=O)(O)O)cc2)/C=C/C[C@@H](Cc2cccc3ccccc23)CNC(=O)[C@H](CC(N)=O)NC1=O (stereo in doubt; 10B) [listing 2 of 2 here] yielded a koff [2] of 0.018 s⁻¹ and a pKd [3] of 7.14.
